Laboratory results taken from ChEMBL document CHEMBL3877308, “Design, synthesis and in vitro biological evaluation of oligopeptides targeting E. coli type I signal peptidase (LepB)” (Bioorg Med Chem, 2017).
pIC50: −log10 of the molar value. ≈ marks a conversion by molar mass, not a printed value.

Tests used:
[1] = target: Signal peptidase I (Escherichia coli K-12) (UniProt P00803); assay: Inhibition of full length Escherichia coli His6-tagged LepB expressed in Escherichia coli C43(DE3) assessed as residual activity at 0.039 uM using dabcyl-VEVGGTATAGAFSRPGLE-(EDANS) as substrate preincubated for 10 mins followed by substrate addition measured for 2 hrs by FRET assay relative to control
Chain of Signal peptidase I (Escherichia coli K-12) (P00803 whole entry): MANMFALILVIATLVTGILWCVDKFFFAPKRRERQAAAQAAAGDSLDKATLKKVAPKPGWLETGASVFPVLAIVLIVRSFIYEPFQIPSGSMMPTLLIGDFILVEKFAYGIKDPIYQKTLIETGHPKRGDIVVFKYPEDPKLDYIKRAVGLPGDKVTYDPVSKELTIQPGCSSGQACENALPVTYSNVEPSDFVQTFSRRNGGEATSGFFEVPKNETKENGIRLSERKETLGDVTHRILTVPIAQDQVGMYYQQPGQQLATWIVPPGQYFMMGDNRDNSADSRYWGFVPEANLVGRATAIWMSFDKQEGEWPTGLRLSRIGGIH
Procedure, shortened: (§1)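 Enzyme came from the membrane fraction, extracted with 1% reduced Triton X-100 and purified by metal-chelation chromatography in 0.5% detergent. FRET pair was dabcyl acceptor and EDANS donor. EcLepB (final about 50 nM) was pre-incubated with compound 10 min at 22 °C. Reaction was then run with 8 µM substrate, following the linear fluorescence increase at 22 °C for 2 h.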

[2] = Hemolytic activity against human RBC at 100 uM after 45 mins by spectrophotometric method relative to control; assay type: ADME, cell-based, Erythrocyte; settings: red blood cells (RBC), read-out: Activity
Procedure, shortened: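 Hemolysis was tested using red blood cells from heparinized human blood.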

[3] = target: Signal peptidase I (Escherichia coli K-12) (UniProt P00803); assay: Potency index, ratio of decanoyl-PTANA-CHO IC50 to compound IC50 for full length Escherichia coli His6-tagged LepB expressed in Escherichia coli C43(DE3)
[4] = tested on: Acinetobacter baumannii; assay: Antibacterial activity against wild type Acinetobacter baumannii ATCC 19606 after 16 to 20 hrs by broth microdilution assay; assay type: functional
Procedure, shortened: (§2)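 MIC by broth microdilution in cation-adjusted Mueller-Hinton II medium, following EUCAST and CLSI guidelines; panel of Gram-negative strains plus S. aureus ATCC 29213.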

[5] = tested on: Pseudomonas aeruginosa; assay: Antibacterial activity against wild type Pseudomonas aeruginosa PAO750 harboring efflux defective mutant after 16 to 20 hrs by broth microdilution assay; assay type: functional
Procedure, shortened: (§3)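 Broth microdilution MIC in cation-adjusted Mueller-Hinton II medium, following EUCAST and CLSI guidelines; tested on a panel of Gram-negative strains plus S. aureus ATCC 29213 (wild-type).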

[6] = target: Signal peptidase I (Escherichia coli K-12) (UniProt P00803); assay: Inhibition of full length Escherichia coli His6-tagged LepB expressed in Escherichia coli C43(DE3) assessed as residual activity at 0.0005 uM using dabcyl-VEVGGTATAGAFSRPGLE-(EDANS) as substrate preincubated for 10 mins followed by substrate addition measured for 2 hrs by FRET assay relative to control; procedure, shortened: as §1
[7] = target: Signal peptidase I (Escherichia coli K-12) (UniProt P00803); assay: Inhibition of full length Escherichia coli His6-tagged LepB expressed in Escherichia coli C43(DE3) assessed as residual activity at 0.313 uM using dabcyl-VEVGGTATAGAFSRPGLE-(EDANS) as substrate preincubated for 10 mins followed by substrate addition measured for 2 hrs by FRET assay relative to control; procedure, shortened: as §1
[8] = target: Signal peptidase I (Escherichia coli K-12) (UniProt P00803); assay: Inhibition of full length Escherichia coli His6-tagged LepB expressed in Escherichia coli C43(DE3) assessed as residual activity at 0.078 uM using dabcyl-VEVGGTATAGAFSRPGLE-(EDANS) as substrate preincubated for 10 mins followed by substrate addition measured for 2 hrs by FRET assay relative to control; procedure, shortened: as §1
[9] = target: Signal peptidase I (Escherichia coli K-12) (UniProt P00803); assay: Inhibition of full length Escherichia coli His6-tagged LepB expressed in Escherichia coli C43(DE3) assessed as residual activity at 0.001 uM using dabcyl-VEVGGTATAGAFSRPGLE-(EDANS) as substrate preincubated for 10 mins followed by substrate addition measured for 2 hrs by FRET assay relative to control; procedure, shortened: as §1
[10] = target: Signal peptidase I (Escherichia coli K-12) (UniProt P00803); assay: Inhibition of full length Escherichia coli His6-tagged LepB expressed in Escherichia coli C43(DE3) assessed as residual activity at 0.156 uM using dabcyl-VEVGGTATAGAFSRPGLE-(EDANS) as substrate preincubated for 10 mins followed by substrate addition measured for 2 hrs by FRET assay relative to control; procedure, shortened: as §1
[11] = target: Signal peptidase I (Escherichia coli K-12) (UniProt P00803); assay: Inhibition of full length Escherichia coli His6-tagged LepB expressed in Escherichia coli C43(DE3) assessed as residual activity at 5 uM using dabcyl-VEVGGTATAGAFSRPGLE-(EDANS) as substrate preincubated for 10 mins followed by substrate addition measured for 2 hrs by FRET assay relative to control; procedure, shortened: as §1
[12] = target: Signal peptidase I (Escherichia coli K-12) (UniProt P00803); assay: Inhibition of full length Escherichia coli His6-tagged LepB expressed in Escherichia coli C43(DE3) assessed as residual activity at 2.5 uM using dabcyl-VEVGGTATAGAFSRPGLE-(EDANS) as substrate preincubated for 10 mins followed by substrate addition measured for 2 hrs by FRET assay relative to control; procedure, shortened: as §1
[13] = target: Signal peptidase I (Escherichia coli K-12) (UniProt P00803); assay: Inhibition of full length Escherichia coli His6-tagged LepB expressed in Escherichia coli C43(DE3) at 100 uM using dabcyl-VEVGGTATAGAFSRPGLE-(EDANS) as substrate preincubated for 10 mins followed by substrate addition measured for 2 hrs by FRET assay relative to control; procedure, shortened: as §1
[14] = tested on: Pseudomonas aeruginosa; assay: Antibacterial activity against wild type Pseudomonas aeruginosa PAO1 after 16 to 20 hrs by broth microdilution assay; assay type: functional; procedure, shortened: as §2
[15] = target: Signal peptidase I (Escherichia coli K-12) (UniProt P00803); assay: Inhibition of full length Escherichia coli His6-tagged LepB expressed in Escherichia coli C43(DE3) assessed as residual activity at 0.02 uM using dabcyl-VEVGGTATAGAFSRPGLE-(EDANS) as substrate preincubated for 10 mins followed by substrate addition measured for 2 hrs by FRET assay relative to control; procedure, shortened: as §1
[16] = target: Signal peptidase I (Escherichia coli K-12) (UniProt P00803); assay: Inhibition of full length Escherichia coli His6-tagged LepB expressed in Escherichia coli C43(DE3) assessed as residual activity at 0.002 uM using dabcyl-VEVGGTATAGAFSRPGLE-(EDANS) as substrate preincubated for 10 mins followed by substrate addition measured for 2 hrs by FRET assay relative to control; procedure, shortened: as §1
[17] = tested on: Staphylococcus aureus; assay: Antibacterial activity against wild type Staphylococcus aureus ATCC 29213 after 16 to 20 hrs by broth microdilution assay; assay type: functional; procedure, shortened: as §2
[18] = tested on: Klebsiella pneumoniae; assay: Antibacterial activity against wild type Klebsiella pneumoniae […] after 16 to 20 hrs by broth microdilution assay; assay type: functional; procedure, shortened: as §2
[19] = target: Signal peptidase I (Escherichia coli K-12) (UniProt P00803); assay: Inhibition of full length Escherichia coli His6-tagged LepB expressed in Escherichia coli C43(DE3) assessed as residual activity at 10 uM using dabcyl-VEVGGTATAGAFSRPGLE-(EDANS) as substrate preincubated for 10 mins followed by substrate addition measured for 2 hrs by FRET assay relative to control; procedure, shortened: as §1
[20] = target: Signal peptidase I (Escherichia coli K-12) (UniProt P00803); assay: Inhibition of full length Escherichia coli His6-tagged LepB expressed in Escherichia coli C43(DE3) assessed as residual activity at 0.625 uM using dabcyl-VEVGGTATAGAFSRPGLE-(EDANS) as substrate preincubated for 10 mins followed by substrate addition measured for 2 hrs by FRET assay relative to control; procedure, shortened: as §1
[21] = target: Signal peptidase I (Escherichia coli K-12, UniProt P00803); assay: Inhibition of full length Escherichia coli His6-tagged LepB expressed in Escherichia coli C43(DE3) using dabcyl-VEVGGTATAGAFSRPGLE-(EDANS) as substrate preincubated for 10 mins followed by substrate addition measured for 2 hrs by FRET assay
Chain of Signal peptidase I (P00803 whole entry): as above
Procedure, shortened: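 Enzyme extracted from the membrane fraction with 1% reduced Triton X-100 and purified by metal-chelation chromatography in 0.5% detergent. Enzyme (final ~50 nM) was pre-incubated with compound for 10 min at 22 °C. The linear rise in EDANS donor fluorescence (dabcyl acceptor) was then followed at 22 °C for 2 h. IC50 came from non-linear regression of sigmoidal rate-versus-concentration curves.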

[22] = tested on: Escherichia coli; assay: Antibacterial activity against Escherichia coli D22 harboring lpxC mutant after 16 to 20 hrs by broth microdilution assay; assay type: functional; procedure, shortened: as §3
[23] = Cytotoxicity against human HepG2 cells assessed as reduction in cell viability after 72 hrs by fluorescein diacetate dye based fluorometric microculture assay; assay type: toxicity
Procedure, shortened: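 FMCA on HepG2 cells read at 72 h. Survival index (%) is fluorescence in test wells as percent of control cultures, with blank values subtracted. IC50 was obtained by non-linear regression of log concentration-effect curves.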

[24] = target: Signal peptidase I (Escherichia coli K-12) (UniProt P00803); assay: Inhibition of full length Escherichia coli His6-tagged LepB expressed in Escherichia coli C43(DE3) assessed as residual activity at 0.01 uM using dabcyl-VEVGGTATAGAFSRPGLE-(EDANS) as substrate preincubated for 10 mins followed by substrate addition measured for 2 hrs by FRET assay relative to control; procedure, shortened: as §1
[25] = tested on: Escherichia coli; assay: Antibacterial activity against wild type Escherichia coli ATCC 25922 after 16 to 20 hrs by broth microdilution assay; assay type: functional; procedure, shortened: as §2
[26] = tested on: Escherichia coli; assay: Antibacterial activity against Escherichia coli CH3130 harboring tolC deletion mutant after 16 to 20 hrs by broth microdilution assay; assay type: functional; procedure, shortened: as §3
[27] = target: Signal peptidase I (Escherichia coli K-12) (UniProt P00803); assay: Inhibition of full length Escherichia coli His6-tagged LepB expressed in Escherichia coli C43(DE3) assessed as residual activity at 1.25 uM using dabcyl-VEVGGTATAGAFSRPGLE-(EDANS) as substrate preincubated for 10 mins followed by substrate addition measured for 2 hrs by FRET assay relative to control; procedure, shortened: as §1

For `CCCCCCCCCC(=O)N1CCC[C@H]1C(=O)N[C@H](C(=O)N[C@@H](C)C(=O)N[C@@H](CC(N)=O)C(=O)N[C@@H](C)B1O[C@@H]2C[C@@H]3C[C@@H](C3(C)C)[C@]2(C)O1)[C@H](C)O`, the Activity [1] was 47%, the hemolysis at 0.75 h, 100 µM [2] was 0.4% and the Ratio IC50 [3] was 25. For the same compound, the MIC [4] was over 64 mg/L, the MIC [5] was over 64 mg/L and the Activity [6] was 82.6%. For the same compound, the Activity [7] was 19.7%, the Activity [8] was 36.4% and the Activity [9] was 84.5%. For the same compound, the Activity [10] was 29.6%, the Activity [11] was 10.6% and the Activity [12] was 17.2%. It also gave an inhibition [13] of over 50%, an MIC [14] of over 64 mg/L and an Activity [15] of 66.8%. The Activity [16] was 81.9%, the MIC [17] was 32 mg/L (≈ 42.1 µM) and the MIC [18] was over 64 mg/L. For the same compound, the Activity [19] was 0.084%, the Activity [20] was 18.1% and the pIC50 [21] was 7.32. For the same compound, the MIC [22] was over 64 mg/L, the IC50 at 72 h [23] was 7.8 µM and the Activity [24] was 84.2%. For the same compound, the MIC [25] was over 64 mg/L, the MIC [26] was over 64 mg/L and the Activity [27] was 16.9%.
